Results: ChEMBL document CHEMBL4823286, “Synthesis and evaluation of novel 2,4-diaminopyrimidines bearing a sulfoxide moiety as anaplastic lymphoma kinase (ALK) inhibition agents” (Bioorg Med Chem Lett, 2021)
Calls of active or inactive are those of the source. No cut-off for these calls is given here.

Tests used:
[1] = tested on: NCI-H2228; experiment: Cell cycle arrest in human NCI-H2228 cells assessed as accumulation of cells in S phase at 20 nM measured after 24 hrs by PI staining based flow cytometry method (reference value: 30%); type: functional
Outline: (§1)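 NCI-H2228 cells exposed to 20 nM for 0, 12, 24 or 48 h, stained with PI and analysed by flow cytometry for G0/G1, S and G2/M fractions. Phase percentages quantified by analysis software; three independent experiments, representative run shown.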

[2] = tested on: NCI-H2228; experiment: Induction of apoptosis in human NCI-H2228 cells assessed as early apoptotic cells at 25 nM measured after 48 hrs by Annexin V-FITC/PI staining based flow cytometry assay (reference value: 1.58%); type: functional
Outline: (§2)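 After 24 h or 48 h exposure (5, 25, 50 nM; DMSO 0.01% control), NCI-H2228 cells were harvested, double-stained with Annexin V-FITC and PI and run on flow cytometry. Stage percentages quantified by software; three experiments, representative shown.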

[3] = tested on: NCI-H2228; experiment: Induction of apoptosis in human NCI-H2228 cells assessed as necrotic cells at 50 nM measured after 48 hrs by Annexin V-FITC/PI staining based flow cytometry assay (reference value: 2.88%); type: functional; outline: as §2
[4] = tested on: NCI-H2228; experiment: Induction of apoptosis in human NCI-H2228 cells assessed as necrotic cells at 5 nM measured after 24 hrs by Annexin V-FITC/PI staining based flow cytometry assay (reference value: 0.21%); type: functional; outline: as §2
[5] = tested on: NCI-H2228; experiment: Inhibition of cell migration in human NCI-H2228 cells assessed as reduction in wound closure at 25 nM measured after 12 to 24 hrs by wound healing assay based phase contrast microscopy method; type: functional; settings: time 12-24 hrs
Outline: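 Wound-closure migration: NCI-H2228 cells kept in 1640 medium containing compound for 12 h or 24 h, photographed by phase contrast microscopy (4× objective); untreated control for comparison. Three experiments.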

[6] = tested on: NCI-H2228; experiment: Cell cycle arrest in human NCI-H2228 cells assessed as accumulation of cells in S phase at 20 nM measured after 48 hrs by PI staining based flow cytometry method (reference value: 30%); type: functional; outline: as §1
[7] = tested on: NCI-H2228; experiment: Induction of apoptosis in human NCI-H2228 cells assessed as necrotic cells at 5 nM measured after 48 hrs by Annexin V-FITC/PI staining based flow cytometry assay (reference value: 2.88%); type: functional; outline: as §2
[8] = tested on: NCI-H2228; experiment: Cell cycle arrest in human NCI-H2228 cells assessed as accumulation of cells in G2/M phase at 20 nM measured after 12 hrs by PI staining based flow cytometry method (reference value: 2.23%); type: functional; outline: as §1
[9] = tested on: NCI-H2228; experiment: Induction of apoptosis in human NCI-H2228 cells assessed as necrotic cells at 50 nM measured after 24 hrs by Annexin V-FITC/PI staining based flow cytometry assay (reference value: 0.21%); type: functional; outline: as §2
[10] = tested on: NCI-H2228; experiment: Induction of apoptosis in human NCI-H2228 cells assessed as induction of mitochondrial membrane potential collapse at 5 to 50 nM measured after 24 hrs by JC-1 probe based flourescence microscopy; type: functional, cell-based; settings: dose 5-50 nM
Outline: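 JC-1 read of mitochondrial membrane potential: NCI-H2228 cells given 5, 25 or 50 nM, or DMSO 0.01%, for 24 h, then probe-loaded 30 min and viewed by fluorescence microscopy for red aggregate versus green monomer signal. Three experiments.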

[11] = tested on: NCI-H2228; experiment: Induction of apoptosis in human NCI-H2228 cells assessed as early apoptotic cells at 25 nM measured after 24 hrs by Annexin V-FITC/PI staining based flow cytometry assay (reference value: 2.18%); type: functional; outline: as §2
[12] = tested on: NCI-H2228; experiment: Induction of apoptosis in human NCI-H2228 cells assessed as late apoptotic cells at 25 nM measured after 24 hrs by Annexin V-FITC/PI staining based flow cytometry assay (reference value: 2.02%); type: functional; outline: as §2
[13] = tested on: NCI-H2228; experiment: Induction of apoptosis in human NCI-H2228 cells assessed as late apoptotic cells at 5 nM measured after 48 hrs by Annexin V-FITC/PI staining based flow cytometry assay (reference value: 0.23%); type: functional; outline: as §2
[14] = tested on: NCI-H2228; experiment: Antiproliferative activity against human NCI-H2228 cells assessed as inhibition of cell proliferation measured by CCK8 assay; type: functional, cell-based
Outline: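 Cell proliferation inhibition; IC50 given as mean ± SD of three independent experiments.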

[15] = tested on: NCI-H2228; experiment: Cell cycle arrest in human NCI-H2228 cells assessed as accumulation of cells in G1 phase at 20 nM measured after 12 hrs by PI staining based flow cytometry method (reference value: 67.77%); type: functional; outline: as §1
[16] = tested on: NCI-H2228; experiment: Cell cycle arrest in human NCI-H2228 cells assessed as accumulation of cells in G2/M phase at 20 nM measured after 48 hrs by PI staining based flow cytometry method (reference value: 2.23%); type: functional; outline: as §1
[17] = tested on: NCI-H2228; experiment: Cell cycle arrest in human NCI-H2228 cells assessed as accumulation of cells in G1 phase at 20 nM measured after 48 hrs by PI staining based flow cytometry method (reference value: 67.77%); type: functional; outline: as §1
[18] = tested on: NCI-H2228; experiment: Cell cycle arrest in human NCI-H2228 cells assessed as downregulation of CDK4 protein expression at 20 nM measured after 12 to 48 hrs by western blot assay; type: functional, cell-based; settings: time 12-48 hrs
Outline: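 Western blot of cell-cycle regulatory proteins in NCI-H2228 cells held at 20 nM for 0, 12, 24 or 48 h. Performed three times, representative blot shown.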

[19] = tested on: NCI-H2228; experiment: Induction of apoptosis in human NCI-H2228 cells assessed as late apoptotic cells at 50 nM measured after 24 hrs by Annexin V-FITC/PI staining based flow cytometry assay (reference value: 2.02%); type: functional; outline: as §2
[20] = tested on: NCI-H2228; experiment: Induction of apoptosis in human NCI-H2228 cells assessed as early apoptotic cells at 50 nM measured after 48 hrs by Annexin V-FITC/PI staining based flow cytometry assay (reference value: 1.58%); type: functional; outline: as §2
[21] = tested on: NCI-H2228; experiment: Cell cycle arrest in human NCI-H2228 cells assessed as accumulation of cells in G2/M phase at 20 nM measured after 24 hrs by PI staining based flow cytometry method (reference value: 2.23%); type: functional; outline: as §1

CCC(=O)Nc1cc(Nc2ncc(Cl)c(Nc3ccc(F)cc3[S+]([O-])CC)n2)c(OC)cc1N1CCN(C)CC1 (stereo unspecified)
Activity [1]: 10.21%
Activity [2]: 19.9%
Activity [3]: 4.55%
Activity [4]: 0.17%
Activity [5]: Active
Activity [6]: 10.1%
Activity [7]: 0.69%
Activity [8]: 8.55%
Activity [9]: 0.47%
Activity [10]: Active
Activity [11]: 13.9%
Activity [12]: 9.63%
Activity [13]: 14.1%
IC50 [14]: 24.4 nM
Activity [15]: 71.23%
Activity [16]: 3.41%
Activity [17]: 86.49%
Activity [18]: Active
Activity [19]: 5.14%
Activity [20]: 7.9%
Activity [21]: 7.16%
